Measurements from ChEMBL document CHEMBL3098016, “Biphenyl derivatives incorporating urea unit as novel VEGFR-2 inhibitors: design, synthesis and biological evaluation” (Bioorg Med Chem, 2014).

Columns and labels:
[1] = biological target: Vascular endothelial growth factor receptor 2 (Homo sapiens, UniProt P35968); assay: Inhibition of VEGFR2 (unknown origin) after 30 mins by HTRF assay
LoVo = assay: Antiproliferative activity against human LoVo cells after 48 hrs by MTT assay
[2] = Antiproliferative activity against human SGC7901 cells after 48 hrs by MTT assay; settings: SGC-7901, 48 h
K562 = assay: Antiproliferative activity against human K562 cells after 48 hrs by MTT assay; settings: K562, 48 h
[3] = Antiproliferative activity against human SH-SY5Y cells after 48 hrs by MTT assay
MDA-MB-231 = assay: Antiproliferative activity against human MDA-MB-231 cells after 48 hrs by MTT assay; type: functional, cell-based; settings: MDA-MB-231, 48 h
How it was run: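 Cells in exponential growth plated at 1 × 10⁴ cells/well and incubated 24 h at 37 °C. Compounds were then added at various concentrations for 48 h. MTT (5 mg/mL) was added, followed by 4 h at 37 °C. Supernatant was removed and formazan dissolved in DMSO, with absorbance read at 490 nm. IC50 in µM.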

Sequence of Vascular endothelial growth factor receptor 2 (P35968 whole entry): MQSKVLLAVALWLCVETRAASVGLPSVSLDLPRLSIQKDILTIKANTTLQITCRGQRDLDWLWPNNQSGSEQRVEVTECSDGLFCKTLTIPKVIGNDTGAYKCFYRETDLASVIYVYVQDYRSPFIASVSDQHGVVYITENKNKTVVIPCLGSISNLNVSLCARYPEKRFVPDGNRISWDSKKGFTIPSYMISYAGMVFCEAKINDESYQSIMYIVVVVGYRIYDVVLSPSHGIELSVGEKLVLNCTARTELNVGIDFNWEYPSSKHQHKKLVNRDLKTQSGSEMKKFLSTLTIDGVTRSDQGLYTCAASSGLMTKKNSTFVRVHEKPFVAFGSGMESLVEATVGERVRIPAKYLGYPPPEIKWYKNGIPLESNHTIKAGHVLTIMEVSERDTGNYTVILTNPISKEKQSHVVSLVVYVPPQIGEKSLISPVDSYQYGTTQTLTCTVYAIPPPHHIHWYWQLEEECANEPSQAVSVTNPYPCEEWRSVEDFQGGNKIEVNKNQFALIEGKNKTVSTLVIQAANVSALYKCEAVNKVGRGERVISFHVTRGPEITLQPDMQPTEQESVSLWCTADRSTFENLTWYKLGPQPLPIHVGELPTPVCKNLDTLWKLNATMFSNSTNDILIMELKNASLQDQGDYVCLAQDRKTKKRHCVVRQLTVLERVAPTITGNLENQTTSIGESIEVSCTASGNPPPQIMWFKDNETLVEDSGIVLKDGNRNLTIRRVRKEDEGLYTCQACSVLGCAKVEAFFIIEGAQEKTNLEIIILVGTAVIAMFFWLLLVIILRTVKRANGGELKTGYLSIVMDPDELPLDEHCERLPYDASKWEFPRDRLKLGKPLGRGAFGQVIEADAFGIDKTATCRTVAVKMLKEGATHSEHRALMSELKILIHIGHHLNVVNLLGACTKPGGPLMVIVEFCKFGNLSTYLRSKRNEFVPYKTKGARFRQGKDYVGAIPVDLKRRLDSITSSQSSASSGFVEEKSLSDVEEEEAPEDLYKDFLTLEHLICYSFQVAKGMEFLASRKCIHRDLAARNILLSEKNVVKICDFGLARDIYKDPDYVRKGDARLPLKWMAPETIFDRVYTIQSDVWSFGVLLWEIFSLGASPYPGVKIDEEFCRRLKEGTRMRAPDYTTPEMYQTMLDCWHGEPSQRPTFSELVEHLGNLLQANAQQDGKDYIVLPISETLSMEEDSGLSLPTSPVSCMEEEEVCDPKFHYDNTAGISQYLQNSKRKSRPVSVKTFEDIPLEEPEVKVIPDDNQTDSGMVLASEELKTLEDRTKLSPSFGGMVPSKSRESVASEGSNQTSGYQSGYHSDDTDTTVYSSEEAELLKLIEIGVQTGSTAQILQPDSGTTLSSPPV

In the case of `COc1cc(-c2cc(NC(=O)Nc3ccc(OCCN(C)C)cc3)cc(OC)c2OC)ccc1C(C)=O`, the IC50 [1] is reported as greater than 0.3 µM.

With `CCN(CC)CCOc1ccc(NC(=O)Nc2cc(OC)c(OC)c(-c3ccc(C(C)=O)c(OC)c3)c2)cc1` the IC50 [1] was greater than 0.3 µM.

With `COc1cc(-c2cc(NC(=O)Nc3ccc(OCCN4CCOCC4)cc3)cc(OC)c2OC)ccc1C(C)=O` the IC50 [1] was greater than 0.3 µM.

Compound `COc1cc(-c2cc(NC(=O)Nc3ccc(OCCCN4CCOCC4)cc3)cc(OC)c2OC)ccc1C(C)=O` has an IC50 (LoVo) of 11.1 µM, an IC50 [2] of 80.9 µM and an IC50 (K562) of 2.23 µM. For the same compound, the IC50 [3] was 10.4 µM.

Work on `COc1cc(-c2cc(NC(=O)Nc3ccc(OCCN(C)C)cc3C)cc(OC)c2OC)ccc1C(C)=O` yielded an IC50 [1] greater than 0.3 µM.

With `COc1cc(-c2cc(NC(=O)Nc3cc(OCCN4CCCCC4)ccc3C)cc(OC)c2OC)ccc1C(C)=O` the IC50 [1] was greater than 0.3 µM.

Work on `CCN(CC)CCOc1ccc(NC(=O)Nc2cc(OC)c(OC)c(-c3ccc(/C(C)=N/O)c(OC)c3)c2)c(C)c1` yielded an IC50 [1] greater than 0.3 µM.

With `CNC(=O)c1cc(Oc2ccc(NC(=O)Nc3ccc(Cl)c(C(F)(F)F)c3)cc2)ccn1` [SORAFENIB] the IC50 (LoVo) was 6.56 µM, the IC50 (MDA-MB-231) was 35 µM and the IC50 [2] was 101 µM. It also gave an IC50 (K562) of 0.86 µM and an IC50 [3] of 5.73 µM.
